Bioassay records as filed in PubChem BioAssay.
Pf gamet viab = late stage P. falciparum gametocyte viability inhibitors, primary screen, ATP luminescence, HTS; P. falciparum stage V gametocytes, 24 h; inhibition, % at 10.9 µM; actives 0.065% (n = 150,000);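 active = inhibition above the mean plus 3 SD of compounds within the control limits, set per campaign, cut at about 38% in these data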;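 note: 0% = DMSO wells and 100% = medium only without gametocytes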
NF-kB neuron act = activators of NF-kB expression in neurons, primary screen, cell-based, HTS; human neuronal cells, NF-kB reporter expression; active compounds read high; fold change at 12.5 µM; actives 1.6% (n = 190,000); AID 1239, 2008; in the data active = fold change above about 3.3
APP 5'UTR act = activators of APP 5'UTR luciferase reporter, primary screen, SH-SY5Y cells | actives 1% (n = 190,000) | activation, % at 2 µM | SH-SY5Y APP 5'UTR luciferase reporter, luminescence; zero percent = DMSO vehicle wells;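 active = activation above a set limit, based on mean plus 3 SD of controls, cut at about 140% in these data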
STAT1 blocker = STAT1 signaling inhibitors, primary screen, cell-based, HTS, luciferase reporter; actives 0.35% (n = 200,000); NIH 3T3 STAT1-luciferase reporter, IFN-gamma, luminescence; inhibition, % at 5.5 µM;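 active = inhibition above a set limit, the mean inhibition across all tested compounds plus 3 SD, cut at about 34% in these data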;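 note: 0% = IFN-gamma with DMSO and 100% = IFN-gamma with 300 µM nifuroxazide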
STAT1 activator = STAT1 signaling activators, primary screen, cell-based, HTS, luciferase reporter | actives 2.6% (n = 200,000) | activation (% of control), % at 5.5 µM | NIH 3T3 STAT1-luciferase reporter, IFN-gamma, luminescence; 100% = IFN-gamma alone, no compound | AID 932, 2007;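 active = activation above the screen-wide mean activation plus 3 SD, cut at about 130% in these data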;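 note: raw ratio to IFN-gamma control signal so 100% means no change and 0% no light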
STAT3 activator = IL-6 driven STAT3 reporter potentiators, primary screen, U3A cells, luciferase, luminescence, MLSCN library | actives 0.91% (n = 190,000) | AID 871, 2007 | activation (% of control), % at 5.6 µM | IL-6 STAT3-luciferase reporter; 100% = signal with IL-6 EC80 alone;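 active = activation above the screen-wide mean of compound activation plus 3 SD, cut at about 130% in these data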;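 note: 0% = background luminescence of wells with medium and substrate only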
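Test system: Human STAT1-deficient U3A cells with stable STAT3-luciferase reporter | Also added: Interleukin-6, 33 ng/mL | Timing: Compound pre-incubation 1 h before IL-6, then 6 h stimulation at 37 °C | Technique: Luciferase reporter luminescence | Read-out: Percent of IL-6-only median luminescence | Benchmarks: IL-6-only wells as 100% reference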
An asterisk follows results filed as active; x = no result shown. Compounds with a hit are over-represented: about 3.9% of the library has one in this group of screens.

SMILES	Pf gamet viab	NF-kB neuron act	APP 5'UTR act	STAT1 blocker	STAT1 activator	STAT3 activator
COc1c(Cl)cc(Cl)cc1/C=C/C(=O)c1ccc(NC(=O)c2cccs2)cc1	-14	5.7*	-11	-10	109	111
C[C@H](NC(=O)c1ccco1)C(=O)NCCc1ccc(S(N)(=O)=O)cc1	-23	x	x	x	x	x
CC(C)c1ccc(OCc2cccc(C(=O)N/N=C/c3cccnc3)c2)cc1	15	2	103	36*	66	53
COc1cccc(NC(=O)Nc2cc(C)ccc2F)c1	10	1.5	42	-20	118	94
Cc1ccc2nc(NC(=O)CCCc3nc4ccccc4s3)sc2c1	x	1.4	62	-15	114	66
Cc1cc(-c2cn3ccccc3n2)c(C)n1-c1ccccc1	3	2.6	176*	0	100	55
O=C(Nc1ccc(-c2csc(-c3ccccc3)n2)cc1)c1ccccc1Cl	x	1.1	0	-3	103	82
CCOC(=O)[C@H]1[C@H]2COc3ccc(OC)cc3[C@@H]2N2C(=O)CN(Cc3ccc(OC)cc3)C(=O)[C@@]12C	-10	x	x	x	x	x
c1ccn2c(SCc3cn4ccsc4n3)nnc2c1	5	2.2	45	-42	138*	112
CSc1ccccc1NC(=O)CN1CC(C)OC(C)C1 (stereo not given)	-3	1.4	-5	4	96	108
COc1ccc(OC(=O)c2cccc([N+](=O)[O-])c2)c(C(=O)/C=C/c2cccs2)c1	-18	3.4*	-11	-2	102	97
COc1ccc(CCNC(=O)c2cc(-c3ccccc3OC)on2)cc1OC	-9	1.1	-6	-3	103	85
O=C(O)C1=C[C@@H](C2CCCCC2)C[C@@H](OCc2ccc(CO)cc2)O1	x	1.6	2	-1	102	x
O=C(N/N=C/c1ccc(F)c(F)c1)c1cc2c(s1)-c1ccccc1CC2	19	0.81	-7	2	98	82
O=C(N/N=C/c1ccc(Br)s1)Nc1ccccc1	-21	1.7	21	-33	130*	88
O=C(c1ccc(Cl)cc1)c1c[nH]c(C(=O)NNc2ccccc2)c1	20	1.3	9	3	97	98
COc1c(C)cc(S(=O)(=O)NCCN2CCOCC2)c(C)c1C	7	x	x	x	x	x
CCCCCn1c(-c2ccco2)nc2nc3ccccc3nc21	x	0.91	3	-4	104	97
COc1ccc(C(=O)C2CCCN(C(=O)CCc3scnc3C)C2)c(C)c1 (stereo not given)	-2	x	-4	3	97	90
COc1ccccc1NC(=O)Nc1ccc(Br)cn1	x	1.2	-2	10	92	110
O=C(N/N=C/c1cc2c(cc1Br)OCO2)c1ccccn1	-16	x	x	x	x	x
CC(C)C(=O)Nc1cccc(-c2cn3ccsc3n2)c1	x	1.2	-1	-16	116	94
O=[N+]([O-])c1cccc(-c2csc(Nc3ccccc3)n2)c1	-19	2.6	83	-49	143*	147*
CCCOc1ccc(-c2cnc(N)s2)cc1	19	2.2	88	-37	133*	92
CCCCCCN1C=CC(=C/C=C(\C#N)C(=O)OCC)C=C1	x	0.95	6	3	97	99
SMILES	Pf gamet viab	NF-kB neuron act	APP 5'UTR act	STAT1 blocker	STAT1 activator	STAT3 activator
Cc1cccc(NC2SC(=O)N(c3ccccc3)C2=O)c1 (stereo not given)	x	3.5*	43	0	100	97
Cc1ccc(C(=O)O/N=C(\N)c2ccc(Br)cc2)cc1	x	3.8*	36	-40	137*	91
CC(C)(C)n1ncc2c(=O)n(CC(=O)NCc3ccccc3)cnc21	x	3	168*	-55	149*	105
CS(=O)(=O)N1CCc2cc(C(=O)OCC(=O)c3ccccc3)ccc21	-27	4*	8	-57	156*	111
COC(=O)/C(=C/c1cn(C(C)=O)c2ccccc12)[N+](=O)[O-]	10	x	x	x	x	x
CCOC(=O)c1ccc(NC(=O)C(=O)NCC2(c3ccc(OC)cc3)CCOCC2)cc1	1	x	x	x	x	x
Cc1sc(NC(=O)c2ccccc2F)c(CN2CCCCC2C)c1C (stereo not given)	-11	1.7	49	-42	137*	108
Cc1cc(C)nc(NC(N)=NCCc2c[nH]c3ccccc23)n1	0	0.76	-2	37*	66	63
COc1ccc(OCCn2c(=O)sc3ccccc32)cc1	x	1.8	57	-42	137*	98
CS(=O)(=O)c1ccccc1COC(=O)Nc1ccc(Cl)cc1	x	1.5	27	-7	107	96
Cc1nc2cc(NC(=O)Nc3cccc4ccccc34)ccc2n1C	15	2.3	110	-51	145*	87
CS(=O)(=O)N1c2ccccc2[C@]2(Br)C[C@H]3C(=O)N[C@@H](Cc4ccccc4)C(=O)N3[C@H]12	14	x	x	x	x	x
CC1(c2ccc(Cl)cc2)NC(=O)CS1 (stereo not given)	8	1.3	17	5	94	103
COc1ccc(C(=O)Nc2nc3ccccc3[nH]2)cc1OC	x	2.4	92	-31	129*	85
N#CC(c1nc2ccccc2nc1OCCO)S(=O)(=O)c1ccccc1 (stereo not given)	-5	x	x	x	x	x
CC(=O)C1=C(O)C(=O)N(Cc2cccnc2)C1c1ccccc1Cl (stereo not given)	x	0.93	-15	4	96	105
COc1ccc(/C=C/C(=O)N2CCN(S(=O)(=O)c3ccccc3)CC2)cc1OC	6	0.89	7	-43	138*	97
Cc1ccc(SCn2nnc3ccccc3c2=O)c(C)c1	-16	2.9	76	-43	141*	103
COc1cccc(C(=O)Nc2nc(-c3ccc(S(=O)(=O)N4CCOCC4)cc3)cs2)c1	-35	0.19	-3	47*	55	63
CCOC(=O)C(=CNc1cc(C)nn1C(C)(C)C)C(=O)OCC	-5	0.86	x	15	86	105
Cc1cccnc1NC(=O)Cn1nc(-c2ccccc2)oc1=S	12	4.2*	170*	-19	117	98
Cc1ccc(-c2csc(NC(=O)COC(=O)c3cccc(S(=O)(=O)N4CCOCC4)c3)n2)cc1	x	3.6*	86	-35	131*	104
O=C(COC(=O)c1ccc(S(=O)(=O)N2CCCC2)cc1)NCc1cccs1	-2	1	20	-2	100	103
Nc1c(C(=O)N2CCCC2)sc2nc3c(cc12)CCCCCC3	14	1.8	132	-50	147*	104
COCCn1c(=NC(=O)c2ccc(S(=O)(=O)N3CCc4ccccc4C3)cc2)sc2cc(S(N)(=O)=O)ccc21	8	1.1	9	-3	102	135*
COc1ccc2c(=O)c3c(=O)n(-c4ccccc4)c(-c4ccc(C)cc4)nc3oc2c1	-8	x	x	x	x	x
O=C(N/N=C/c1ccccc1F)c1ccc(COc2ccccc2Cl)o1	x	1	4	-6	105	114
